Converted amounts (≈) assume the structure as drawn.

For one assay, the system named is Escherichia coli. Description: Inhibition of Escherichia coli D110 DNA gyrase after 30 mins by supercoiling assay.
For assay [1], the system named is Staphylococcus aureus. In words: Antibacterial activity against Staphylococcus aureus ATCC 25923 by twofold agar dilution method. The format is functional. The method in brief:
(§1)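 MIC read as lowest inhibitory level in twofold serial dilutions in Müller–Hinton agar; each spot inoculated with 10^4 CFU.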
(In agar dilution the substance is mixed into plates at graded concentrations.)

The test system of assay [2] is Staphylococcus aureus. In words: Antibacterial activity against novobiocin R144I-resistant Staphylococcus aureus ATCC 25923 by agar dilution method. Format: functional. The method in brief: as §1
Assay [3] deals with Staphylococcus aureus. In words: Antibacterial activity against Staphylococcus aureus Smith by twofold agar dilution method. Format: functional. The method in brief: as §1
For assay [4], the system named is Staphylococcus aureus. In words: Antibacterial activity against methicillin and quinolones-resistant Staphylococcus aureus Smith QR54 by twofold agar dilution method. The format is functional. The method in brief:
as §1

The test system of assay [5] is Staphylococcus aureus. In words: Antibacterial activity against erythromycin, methicillin and trimethoprim-resistant Staphylococcus aureus Smith 744 by twofold agar dilution method. The format is functional. The method in brief: as §1
In assay [6] the test system is Staphylococcus epidermidis. In words: Antibacterial activity against Staphylococcus epidermidis ATCC 14990 by twofold agar dilution method. The format is functional. The method in brief:
(§2)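 Twofold serial dilutions in Müller–Hinton agar with an inoculum of 10^4 CFU per spot. The read-out is the minimal inhibitory concentration (MIC).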

A further assay relates to Streptococcus pyogenes. Description: Antibacterial activity against Streptococcus pyogenes beta-15 by agar dilution method. The format is functional. The method in brief: as §2
In a further assay the test system is Enterococcus faecium. Description: Antibacterial activity against ampicillin, trimethoprim and vancomycin-resistant Enterococcus faecium vanA E23-8 by twofold agar dilution method. The format is functional. The method in brief: as §1

The molecule `COc1ccc(N2Cc3c(O)cc(OC)c(C)c3C2=O)cc1` had an Activity in the assay with Escherichia coli of 8 µg/mL.
On the same count and under the same terms, the value for `Oc1cccc(CNc2ccc(Cl)cc2)c1O` was 16 µg/mL; that for `COc1ccc(N2C(=O)c3c(C)c(OC)cc(O)c3C2c2ccco2)cc1` (stereo not given) was over 63 µg/mL; that for `COc1cc(O)c2c(c1C)C(=O)N(c1ccc(S(N)(=O)=O)cc1)C2` was 1 µg/mL.
`COc1ccc(N2C(=O)c3c(C)c(OC)cc(O)c3C2Sc2ccc(C)cc2)cc1` (stereo not given) registered an Activity in the assay with Escherichia coli of 31 µg/mL.
In the assay on Escherichia coli, `COc1ccc(N2C(=O)c3c(C)c(OC)cc(O)c3C2CC=O)cc1` (stereo not given) registered an Activity of 31 µg/mL.
The same measure, in the same setting: the same measure for `COc1ccc(N2C(=O)c3c(C)c(OC)cc(O)c3C2Sc2ncc[nH]2)cc1` (stereo not given): 4 µg/mL.
In turn, `COC(=O)c1c(C)c(OC)cc(O)c1CNc1ccc(Cl)c(Cl)c1` gave an Activity in the assay on Escherichia coli of 2 µg/mL.
On the same count and under the same terms, the value for `COc1ccc(N2C(=O)c3c(C)c(OC)cc(O)c3C2C(Cl)C(C)=O)cc1` (stereo not given) was 63 µg/mL.
A word on the MIC: it is the lowest concentration that inhibits growth of the organism. A high value points to a need for much substance. As to `COc1cc(O)c2c(c1Br)C(=O)N1c3ccc(C)cc3COC21` (stereo not given), in the assay on Escherichia coli, the Activity came out at 0.25 µg/mL. Also, the MIC in the assay with Staphylococcus aureus [1] was 8 µg/mL (≈ 21.3 µM); against Staphylococcus aureus [2] it was 4 µg/mL (≈ 10.6 µM); in the assay with Staphylococcus aureus [3] it was 8 µg/mL (≈ 21.3 µM); in the assay on Staphylococcus aureus [4] it was 8 µg/mL (≈ 21.3 µM); in the assay with Staphylococcus aureus [5], 8 µg/mL (≈ 21.3 µM); in assay [6] it was 2 µg/mL (≈ 5.32 µM). The minimum inhibitory concentration (MIC) was 16 µg/mL (≈ 42.5 µM) in the assay with Streptococcus pyogenes and over 32 µg/mL in the assay on Enterococcus faecium.
With `COc1cc(O)c2c(c1C)C(=O)N(c1cccnc1)C2`, the Activity in the assay with Escherichia coli was 2 µg/mL.
On the same count and under the same terms, the same measure for `COc1cc(O)c2c(c1C)C(=O)N(c1cnc3ccccc3c1)C2`: 0.5 µg/mL.
In turn, `COc1cc(O)c2c(c1Br)C(=O)N1c3ccccc3COC21` (stereo not given) came in with an Activity in the assay on Escherichia coli of 0.5 µg/mL. Further, the MIC is 2 µg/mL (≈ 5.52 µM) in the assay on Staphylococcus aureus [1]; 2 µg/mL (≈ 5.52 µM) in the assay on Staphylococcus aureus [2]; 2 µg/mL (≈ 5.52 µM) against Staphylococcus aureus [3]; 2 µg/mL (≈ 5.52 µM) against Staphylococcus aureus [4]; 4 µg/mL (≈ 11 µM) in the assay on Staphylococcus aureus [5]; over 2 µg/mL in assay [6]. The MIC was 8 µg/mL (≈ 22.1 µM) in the assay on Streptococcus pyogenes and over 32 µg/mL against Enterococcus faecium.
`COC(=O)c1c(C)c(OC)cc(O)c1CNc1ccc2ncccc2c1`: the Activity in the assay on Escherichia coli was 8 µg/mL.
`COc1cc(O)c2c(c1C)C(=O)N(c1cccc(C(=O)O)c1)C2` returned an Activity in the assay on Escherichia coli of 8 µg/mL.
On the same count and under the same terms, the value for `COc1ccc(N2C(=O)c3c(C)c(OC)cc(O)c3C2c2[nH]c3ccccc3c2C)cc1` (stereo not given) was over 63 µg/mL; that for `COC(=O)c1c(C)c(OC)cc(O)c1CNc1cc(Cl)cc(Cl)c1` was 4 µg/mL; that for `COc1cc(O)c2c(c1C)C(=O)N(c1ccc3ncccc3c1)C2` was 1 µg/mL.
Same read-out and setting: the value for `COc1ccc(N2C(=O)c3c(C)c(OC)cc(O)c3C2c2ccc(CC#N)s2)cc1` (stereo not given) was 36 µg/mL.
In the case of `COc1cc(O)c2c(c1C)C(=O)N1c3ccccc3COC21` (stereo not given), the Activity in the assay on Escherichia coli came to 0.5 µg/mL. In addition, the MIC (against Staphylococcus aureus [1]; against Staphylococcus aureus [3]; in assay [6]; in the assay on Streptococcus pyogenes; against Enterococcus faecium) was over 32 µg/mL in each case.
Consider `COc1ccc(N2C(=O)c3c(C)c(OC)cc(O)c3C2Sc2ncccn2)cc1` (stereo not given), for which, in the assay on Escherichia coli, the Activity is 4 µg/mL.
For the molecule `CO[C@@H]1[C@@H](OC(N)=O)[C@@H](O)[C@H](Oc2ccc3c(O)c(NC(=O)c4ccc(O)c(CC=C(C)C)c4)c(=O)oc3c2C)OC1(C)C` [NOVOBIOCIN], in the assay with Escherichia coli, the Activity worked out at 0.25 µg/mL. Further, the MIC in the assay with Staphylococcus aureus [1] came to 0.25 µg/mL (≈ 0.408 µM); against Staphylococcus aureus [2], 8 µg/mL (≈ 13.1 µM); against Staphylococcus aureus [3], 0.25 µg/mL (≈ 0.408 µM); with Staphylococcus aureus [4], 0.12 µg/mL (≈ 0.196 µM); in the assay with Staphylococcus aureus [5], 0.25 µg/mL (≈ 0.408 µM); in assay [6], 0.12 µg/mL (≈ 0.196 µM). Besides, the figures for the MIC in the assay with Streptococcus pyogenes and with Enterococcus faecium were 2 µg/mL (≈ 3.26 µM) and 8 µg/mL (≈ 13.1 µM), respectively.
In the case of `COC(=O)CCSC1c2c(O)cc(OC)c(C)c2C(=O)N1c1ccc(OC)cc1` (stereo not given), the Activity in the assay on Escherichia coli came to 0.5 µg/mL.
Same read-out and setting: the value for `COc1cc(O)c2c(c1C)C(=O)N(c1ccc3[nH]ncc3c1)C2` was 1 µg/mL; that for `Oc1ccc(CNc2ccc(Cl)cc2)c(O)c1` was 16 µg/mL; that for `Oc1ccc(Cl)cc1CNc1cc(Cl)cc(Cl)c1` was 4 µg/mL.

For the origin of these results see ChEMBL document CHEMBL1139764, “Design, synthesis, and structure-activity relationship studies of new phenolic DNA gyrase inhibitors” (2007).
